This note sets out measurements from ChEMBL document CHEMBL1938239, “Novel analgesic/anti-inflammatory agents: diarylpyrrole acetic esters endowed with nitric oxide releasing properties” (J Med Chem, 2011).

Calls of active or inactive are those of the source. The rule behind the calls is not given here.

For assay [1], the system named is Rattus norvegicus. The experiment in a line: Antiinflammatory activity against carrageenan-induced paw edema in Sprague-Dawley rat assessed as paw weight at 10 mg/kg, po administered 4 hrs post challenge measured after 30 mins (reference value: 61.5+/-3.4 g). Type of assay: functional.
Assay [2] deals with Rattus norvegicus. The experiment in a line: Antiinflammatory activity against carrageenan-induced paw edema in Sprague-Dawley rat assessed as paw weight at 10 mg/kg, po administered 4 hrs post challenge measured after 60 mins (reference value: 61.5+/-3.4 g). It counts as functional.
In assay [3] the test system is Rattus norvegicus. In words: Antiinflammatory activity against carrageenan-induced paw edema in Sprague-Dawley rat assessed as paw weight at 10 mg/kg, po administered 4 hrs post challenge measured after 120 mins (reference value: 61.5+/-3.4 g). Type of assay: functional. (Carrageenan injected into the paw causes an acute inflammation.)
Assay [4] concerns Rattus norvegicus. In words: Antiinflammatory activity against carrageenan-induced edema in Sprague-Dawley rat assessed as right hind paw volume at 10 mg/kg, po administered 4 hrs post challenge measured after 60 mins. Type of assay: functional. In outline: (§1)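 Rats received intraplantar carrageenan. Right hind paw volume was measured 4 h after the carrageenan injection and compared with saline/carrageenan-treated controls. Oral dosing in CMC vehicle; volume recorded at 60 min after treatment.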

The test system of assay [5] is Rattus norvegicus. In words: Antiinflammatory activity against carrageenan-induced edema in Sprague-Dawley rat assessed as right hind paw volume at 20 mg/kg, po administered 4 hrs post challenge measured after 60 mins. It counts as functional. The procedure, abridged: as §1
For assay [6], the system named is Rattus norvegicus. In words: Antiinflammatory activity against carrageenan-induced edema in Sprague-Dawley rat assessed as right hind paw volume at 40 mg/kg, po administered 4 hrs post challenge measured after 60 mins. It counts as functional. The procedure, abridged:
as §1

The target of assay [7] is T1, Prostaglandin G/H synthase 1 (Mus musculus) (UniProt P22437).
T1 sequence (whole entry): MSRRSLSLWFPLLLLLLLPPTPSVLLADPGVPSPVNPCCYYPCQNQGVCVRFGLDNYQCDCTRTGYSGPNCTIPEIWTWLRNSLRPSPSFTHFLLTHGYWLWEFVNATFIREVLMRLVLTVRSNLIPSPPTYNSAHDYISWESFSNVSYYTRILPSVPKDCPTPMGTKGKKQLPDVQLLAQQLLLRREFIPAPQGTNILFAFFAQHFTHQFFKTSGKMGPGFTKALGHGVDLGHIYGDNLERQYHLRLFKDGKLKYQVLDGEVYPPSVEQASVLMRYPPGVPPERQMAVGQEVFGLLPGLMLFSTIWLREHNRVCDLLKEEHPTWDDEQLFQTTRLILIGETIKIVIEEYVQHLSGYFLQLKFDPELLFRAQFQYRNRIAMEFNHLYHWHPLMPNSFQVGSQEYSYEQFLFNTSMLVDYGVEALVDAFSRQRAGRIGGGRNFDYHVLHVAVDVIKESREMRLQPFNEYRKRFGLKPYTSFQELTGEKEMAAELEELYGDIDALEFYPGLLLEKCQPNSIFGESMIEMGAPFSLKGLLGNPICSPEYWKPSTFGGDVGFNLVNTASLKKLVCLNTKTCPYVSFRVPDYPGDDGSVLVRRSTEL
In words: Inhibition of COX-1-mediated PGE2 production in arachidonic acid-stimulated mouse J774 cells at 0.1 uM incubated for 15 mins prior to arachidonic acid-challenge by radioimmunoassay. Type of assay: cell-based. The procedure, abridged:
(§2)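 J774 murine macrophages grown in DMEM with 10% FBS and allowed to adhere for 2 h at 37 °C. Where inhibition exceeded 50%, 0.01–1 μM was also tested. Supernatant PGE2 was measured by RIA as % inhibition versus control, in triplicate wells over three experiments. IC50 came from a sigmoidal variable-slope fit.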

The target of assay [8] is T1, Prostaglandin G/H synthase 1 (Mus musculus). In words: Inhibition of COX-1-mediated PGE2 production in arachidonic acid-stimulated mouse J774 cells at 1 uM incubated for 15 mins prior to arachidonic acid-challenge by radioimmunoassay. Type of assay: cell-based. The procedure, abridged: as §2
The target is the same in assay [9]. The experiment in a line: Inhibition of COX-1-mediated PGE2 production in arachidonic acid-stimulated mouse J774 cells at 10 uM incubated for 15 mins prior to arachidonic acid-challenge by radioimmunoassay. Type of assay: cell-based. In outline:
as §2

For assay [10], the target named is T2, Prostaglandin G/H synthase 1 (Mus musculus, UniProt P22437).
T2 sequence (P22437 whole entry): T1 sequence (whole entry)
The experiment in a line: Inhibition of COX-1-mediated PGE2 production in arachidonic acid-stimulated mouse J774 cells incubated for 15 mins prior to arachidonic acid-challenge by radioimmunoassay. It counts as cell-based. The procedure, abridged: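 J774 murine macrophages grown in DMEM with 10% FBS and allowed to adhere for 2 h at 37 °C. Cells were pretreated with compound at 10 μM for 15 min, then given 15 μM arachidonic acid for 30 min at 37 °C. Where inhibition exceeded 50%, 0.01–1 μM was also tested. Supernatant PGE2 was measured by RIA as % inhibition versus control, in triplicate wells over three experiments. IC50 came from a sigmoidal variable-slope fit.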

In assay [11] the target is T3, Prostaglandin G/H synthase 2 (Mus musculus, UniProt Q05769).
T3 sequence (Q05769 whole entry): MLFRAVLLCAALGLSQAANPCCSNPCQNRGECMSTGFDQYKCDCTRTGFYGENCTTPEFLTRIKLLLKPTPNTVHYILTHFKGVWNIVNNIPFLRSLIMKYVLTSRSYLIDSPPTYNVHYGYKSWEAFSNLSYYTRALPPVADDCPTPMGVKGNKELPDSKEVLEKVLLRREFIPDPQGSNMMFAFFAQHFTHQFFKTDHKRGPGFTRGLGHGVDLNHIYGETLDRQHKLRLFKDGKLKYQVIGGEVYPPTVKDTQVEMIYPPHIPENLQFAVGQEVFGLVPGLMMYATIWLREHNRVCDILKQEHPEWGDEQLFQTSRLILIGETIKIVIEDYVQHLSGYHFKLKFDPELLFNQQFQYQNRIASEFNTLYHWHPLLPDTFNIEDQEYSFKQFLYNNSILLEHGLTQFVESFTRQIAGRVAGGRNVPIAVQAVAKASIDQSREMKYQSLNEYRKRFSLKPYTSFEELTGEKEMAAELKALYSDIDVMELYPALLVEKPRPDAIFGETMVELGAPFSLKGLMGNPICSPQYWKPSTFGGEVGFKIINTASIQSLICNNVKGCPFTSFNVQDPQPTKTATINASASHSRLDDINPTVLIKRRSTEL
In words: Inhibition of COX-2-mediated PGE2 production in LPS-stimulated mouse J774 cells after 24 hrs by radioimmunoassay. It counts as cell-based.

Another assay relates to J774. The experiment in a line: Selectivity ratio of IC50 for COX1 in mouse J774 cells to IC50 for COX2 in mouse J774 cells. It counts as cell-based. The procedure, abridged: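 Ratio of J774 IC50s, COX-1 over COX-2. For COX-1, cells were pretreated with compound for 15 min, then given 15 μM arachidonic acid for 30 min at 37 °C. For COX-2, cells received E. coli LPS 10 μg/mL for 24 h with compound at 0.01–10 μM. PGE2 was measured by RIA in triplicate wells over three experiments. IC50 came from a sigmoidal fit.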

The test system of assay [12] is Aorta. The experiment in a line: Vasorelaxation activity against KCl-induced contraction in isolated Wistar rat thoracic endothelium-denulated aortic rings. It counts as functional, tissue-based. The procedure, abridged: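 Endothelium-denuded thoracic aortic rings from male Wistar rats (250−350 g); denudation confirmed by <10% relaxation to 10 μM ACh. Rings precontracted with 30 mM KCl; compound added at 3-fold increasing concentrations, 1 nM to 10 μM. Isometric tension recorded. Emax given as % of KCl tone; pIC50 derived. Mean ± standard error of 6−10 experiments; repeated with 1 μM ODQ.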

The test system of assay [13] is Aorta. In words: Vasorelaxation activity against KCl-induced contraction in isolated Wistar rat thoracic endothelium-denulated aortic rings in the presence of guanylate cyclase inhibitor ODQ. Type of assay: functional, tissue-based. The procedure, abridged:
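Thoracic aortic rings from male Wistar rats (250–350 g), endothelium removed by rubbing; rings relaxing ≥10% to ACh 10 μM on KCl 30 mM tone were discarded. ODQ 1 μM was incubated, then rings were contracted with KCl 30 mM and given 3-fold increasing concentrations of 1 nM–10 μM.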

The subject of the next assay is Mus musculus. The experiment in a line: Analgesic activity in Swiss albino mouse abdominal constriction model assessed as reduction in acetic acid-induced writhing response for 10 mins at 20 to 40 mg/kg, po administered 30 mins prior to acetic acid-challenge measured after 5 mins relative to vehicle-treated control. Type of assay: functional, organism-based. Particulars: Abdomen. In outline: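 Male Swiss albino mice (23−25 g); 0.6% acetic acid (10 mL/kg) injected ip. Stretching movements counted for 10 min, starting 5 min after administration. Oral doses in carboxymethylcellulose (CMC) vehicle, compared with vehicle-treated mice.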
(An intraperitoneal irritant provokes the stretching counted in writhing tests.)

Assay [14] concerns Rattus norvegicus. In words: Antiinflammatory activity against carrageenan-induced paw edema in Sprague-Dawley rat assessed as paw weight at 20 mg/kg, po administered 4 hrs post challenge measured after 30 mins (reference value: 62.5+/-3.1 g). Type of assay: functional.
The test system of assay [15] is Rattus norvegicus. The experiment in a line: Antiinflammatory activity against carrageenan-induced paw edema in Sprague-Dawley rat assessed as paw weight at 20 mg/kg, po administered 4 hrs post challenge measured after 60 mins (reference value: 62.5+/-3.1 g). It counts as functional.
Assay [16] relates to Rattus norvegicus. In words: Antiinflammatory activity against carrageenan-induced paw edema in Sprague-Dawley rat assessed as paw weight at 20 mg/kg, po administered 4 hrs post challenge measured after 120 mins (reference value: 62.5+/-3.1 g). It counts as functional.
Assay [17] relates to Rattus norvegicus. The experiment in a line: Antiinflammatory activity against carrageenan-induced paw edema in Sprague-Dawley rat assessed as paw weight at 40 mg/kg, po administered 4 hrs post challenge measured after 30 mins (reference value: 63.2+/-3.3 g). It counts as functional.
The test system of assay [18] is Rattus norvegicus. In words: Antiinflammatory activity against carrageenan-induced paw edema in Sprague-Dawley rat assessed as paw weight at 40 mg/kg, po administered 4 hrs post challenge measured after 60 mins (reference value: 63.2+/-3.3 g). It counts as functional.
For assay [19], the system named is Rattus norvegicus. In words: Antiinflammatory activity against carrageenan-induced paw edema in Sprague-Dawley rat assessed as paw weight at 40 mg/kg, po administered 4 hrs post challenge measured after 120 mins (reference value: 63.2+/-3.3 g). It counts as functional.
The subject of assay [20] is Rattus norvegicus. The experiment in a line: Antiinflammatory activity against carrageenan-induced paw edema in Sprague-Dawley rat assessed as paw weight at 20 mg/kg, po administered 4 hrs post challenge measured after 30 mins (reference value: 62.6+/-3.1 g). Type of assay: functional.
Assay [21] concerns Rattus norvegicus. The experiment in a line: Antiinflammatory activity against carrageenan-induced paw edema in Sprague-Dawley rat assessed as paw weight at 20 mg/kg, po administered 4 hrs post challenge measured after 60 mins (reference value: 62.6+/-3.1 g). Type of assay: functional.
Assay [22] concerns Rattus norvegicus. In words: Antiinflammatory activity against carrageenan-induced paw edema in Sprague-Dawley rat assessed as paw weight at 20 mg/kg, po administered 4 hrs post challenge measured after 120 mins (reference value: 62.6+/-3.1 g). It counts as functional.
Assay [23] deals with Rattus norvegicus. In words: Antiinflammatory activity against carrageenan-induced paw edema in Sprague-Dawley rat assessed as paw weight at 40 mg/kg, po administered 4 hrs post challenge measured after 30 mins (reference value: 61.3+/-3.0 g). It counts as functional.
For assay [24], the system named is Rattus norvegicus. In words: Antiinflammatory activity against carrageenan-induced paw edema in Sprague-Dawley rat assessed as paw weight at 40 mg/kg, po administered 4 hrs post challenge measured after 60 mins (reference value: 61.3+/-3.0 g). Type of assay: functional.
Assay [25] relates to Rattus norvegicus. The experiment in a line: Antiinflammatory activity against carrageenan-induced paw edema in Sprague-Dawley rat assessed as paw weight at 40 mg/kg, po administered 4 hrs post challenge measured after 120 mins (reference value: 61.3+/-3.0 g). It counts as functional.

Regarding `Cc1ccc(-c2cc(C(F)(F)F)nn2-c2ccc(S(N)(=O)=O)cc2)cc1` [CELECOXIB], the Activity with Rattus norvegicus [1] was found to be 54.3 g; with Rattus norvegicus [2], 57.1 g; in the assay on Rattus norvegicus [3] it was 54.9 g; in the assay with Rattus norvegicus [4], 1.36 mL.
By inhibition is commonly meant the percentage by which the read-out fell short of the control. Lower therefore signals a weak effect. By IC50 is commonly meant the concentration needed to halve the response being measured. A word on the Emax: it is the greatest response seen or fitted, relative to the assay's reference. Take `Cc1c(CC(=O)OCCCO[N+](=O)[O-])cc(-c2ccc(S(C)(=O)=O)cc2)n1-c1cccc(F)c1`: the Activity with Rattus norvegicus [5] was found to be 2.05 mL; in the assay with Rattus norvegicus [6] it was 1.96 mL; in the assay with Rattus norvegicus [14], 43.2 g; in the assay with Rattus norvegicus [15], 45.1 g; with Rattus norvegicus [16] it was 40.7 g; in the assay on Rattus norvegicus [17] it was 45.5 g. Further, the Activity with Rattus norvegicus [18] amounted to 44.9 g; in the assay with Rattus norvegicus [19], 36.8 g. For the same compound, the inhibition stood at 20% in assay [7], 50% in assay [8] and 75% in assay [9]. Also, the figures for the half-maximal inhibitory concentration (IC50) (in assay [10]; in assay [11]; in the assay on Aorta [12]) were 1100 nM, 7.3 nM and more than 10000 nM, respectively. Also, the Ratio IC50 in the assay on J774 turned out to be 151. In the assay with Aorta [12], this compound had a maximum response (Emax) of 39%. Besides, the outcome in the assay on Aorta [13] and in the assay on Mus musculus was inactive.
In assay [9], `Cc1c(CC(=O)OCCCO)cc(-c2ccc(S(C)(=O)=O)cc2)n1-c1cccc(F)c1` registered an inhibition of 0%. The same compound yielded an IC50 in [10] of more than 10000 nM. In the assay on J774, the Ratio IC50 was more than 435. Further, the outcome in the assay on Mus musculus was inactive. Further, the Activity in the assay on Rattus norvegicus [20] is listed as 41.2 g; in the assay with Rattus norvegicus [21], 45.8 g; in the assay with Rattus norvegicus [22] it was 36.4 g; in the assay with Rattus norvegicus [23], 43.1 g; in the assay with Rattus norvegicus [24], 48.8 g; in the assay on Rattus norvegicus [25] it was 44.4 g.
